Laboratory results published in ChEMBL document CHEMBL3526151, “Reversible disulfide formation of the glutamate carboxypeptidase II inhibitor E2072 results in prolonged systemic exposures in vivo” (Drug Metab Dispos, 2012).

Key:
Rattus norvegicus [1] = experiment: Elimination half life in Sprague-Dawley rat at 10 mg/kg, iv by LC-MS/MS analysis; format: ADME, organism-based; parameters: dose 10 mg/kg, route intravenous; settings: in vivo
Summary of the method: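 Male Sprague-Dawley rats received a single IV dose of either 10 mg/kg parent drug (n = 6) or 5 mg/kg homodisulfide (n = 5), in 50 mM HEPES-buffered saline, pH 7.4. Blood was collected into NEM-containing heparinized tubes for up to 7 days. Parent drug and homodisulfide in plasma were quantified by LC-MS/MS. Terminal t1/2β was calculated as 0.693/λz.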

[2] = Cmax in cynomolgus monkey at 5 mg/kg, iv administered as bolus injection by LC-MS/MS analysis; format: ADME, organism-based, Macaca fascicularis; parameters: dose 5 mg/kg, route intravenous; settings: in vivo
Summary of the method: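 Cynomolgus monkeys (n = 3) received a nominal 5 mg/kg dose in 50 mM HEPES, TCEP-treated to prevent disulfide formation. Dosing was either an IV bolus via cephalic or saphenous vein or oral. Arterial cannula blood was collected into NEM-containing heparinized tubes for up to 9 days and analyzed by LC-MS/MS. Noncompartmental analysis gave t1/2 = 0.693/λz and F% = dose-normalized mean AUCinf p.o./i.v. ×100.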

Cynomolgus monkey = experiment: AUC(0 to infinity) in cynomolgus monkey at 5 mg/kg, po by LC-MS/MS analysis; format: ADME, organism-based, Macaca fascicularis, Plasma; parameters: dose 5 mg/kg, route oral, time infinity; settings: in vivo
Summary of the method: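 Cynomolgus monkeys (n = 3) dosed orally at a nominal 5 mg/kg in TCEP-treated 50 mM HEPES solution. Blood taken via iliac or femoral arterial cannula up to 9 days into heparin/NEM tubes. Plasma analyzed by LC-MS/MS. Cl/F and Vd/F derived noncompartmentally.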

[3] = Cmax in Sprague-Dawley rat brain at 10 mg/kg, po administered as single dose measured per gm of tissue by LC-MS/MS analysis; format: ADME, organism-based; parameters: dose 10 mg/kg, route oral
Summary of the method: (§1)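 Male Sprague-Dawley rats were dosed orally with 10 mg/kg/day, either once or daily for 5 days; n = 4 per group. Blood was taken by cardiac puncture and liver, kidney, brain and sciatic nerve were collected at 0–8 h post-dose. Tissues were homogenized in PBS containing NEM at equal volume per gram. NEM-derivatized analyte was extracted with methanol and quantified by LC-MS/MS (1–5000 ng/ml). Cmax is the observed value.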

[4] = Cmax in Sprague-Dawley rat kidney at 10 mg/kg/day, po administered for 5 days measured per gm of tissue by LC-MS/MS analysis; format: ADME, organism-based; parameters: dose 10 mg/kg/day, route oral; summary of the method: as §1
Rattus norvegicus [5] = experiment: Toxicity in Sprague-Dawley rat chronic constriction injury model assessed as paw withdrawal latencies on non-ligated side at 10 mg/kg/day, po; format: organism-based; parameters: route oral; settings: in vivo
[6] = Phase 1 metabolic stability in human liver microsomes assessed as compound remaining at 10 uM measured for 1 hr by LC-MS/MS analysis; format: ADME; settings: read-out: Stability
Summary of the method: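 Liver microsomes (0.5 mg/ml) were incubated with 10 µM compound (final) in 100 mM potassium phosphate, pH 7.4. An NADPH-regenerating system was present: 1.3 mM NADPH, 3.3 mM glucose 6-phosphate, 3.3 mM MgCl2, 0.4 U/ml G6PDH and 50 µM sodium citrate. Runs were in duplicate, with samples taken up to 1 h and quenched with acetonitrile containing internal standard. Loss of compound was followed by LC-MS/MS.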

[7] = Phase 1 metabolic stability in monkey liver microsomes assessed as compound remaining at 10 uM measured for 1 hr by LC-MS/MS analysis in absence of cofactors; format: ADME, Macaca mulatta; settings: rhesus monkey, read-out: Stability
Summary of the method: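 Cofactor-free controls were run for each microsomal incubation: 0.5 mg/ml liver microsomes with 10 µM compound, omitting cofactors, so that cofactor-independent degradation could be measured. Samples were taken up to 1 h, quenched with acetonitrile containing internal standard, and the percent remaining was determined by LC-MS/MS.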

[8] = Metabolic stability in Sprague-Dawley rat plasma assessed as compound remaining at 5 uM after 1 hr by LC-MS/MS analysis; format: ADME, cell-free; settings: read-out: Stability
Summary of the method: (§2)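 Compound at 5 and 10 µM was incubated at 37°C in Sprague-Dawley rat or cynomolgus monkey plasma. Aliquots taken at 0, 30 and 60 min were quenched with acetonitrile and analyzed by LC-MS/MS. Percent remaining = analyte/internal-standard area ratio at time t divided by that at time 0.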

[9] = Metabolic stability in cynomolgus monkey plasma assessed as compound remaining at 5 to 10 uM after 1 hr by LC-MS/MS analysis; format: ADME, cell-free, Macaca fascicularis; settings: read-out: Stability; summary of the method: as §2
Rattus norvegicus [10] = experiment: Apparent oral clearance in Sprague-Dawley rat at 0.1 mg/kg, po administered via gavage measured under fasted conditions by LC-MS/MS analysis; format: ADME, organism-based; parameters: dose 0.1 mg/kg, route oral; settings: in vivo
Summary of the method: (§3)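 Fasted male Sprague-Dawley rats (280–330 g) received 0.1, 1, 10 or 30 mg/kg by oral gavage in 50 mM HEPES buffered saline, pH 7.4. Blood drawn at 0.25–24 h into heparin/NEM tubes; plasma analyzed by LC-MS/MS. Cmax taken as observed. AUC by linear trapezoidal rule with extrapolation by λz. Cl/F and Vd/F reported. Mean ± S.D., n = 4–9.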

[11] = Tmax in Sprague-Dawley rat at 10 mg/kg, po administered via gavage measured under fasted conditions by LC-MS/MS analysis; format: ADME, organism-based; parameters: dose 10 mg/kg, route oral; settings: in vivo
Summary of the method: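 Jugular-cannulated male Sprague-Dawley rats, 280–330 g, fasted overnight to 4 h post-dose. Single dose in 50 mM HEPES-buffered saline pH 7.4, by oral gavage or as tail-vein i.v. bolus. Blood into heparin/NEM tubes at 0–24 h. Plasma measured by LC-MS/MS; noncompartmental analysis; Tmax observed; Vd = dose/(AUCinf·λz).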

[12] = AUC(0 to last) in Sprague-Dawley rat at 0.1 mg/kg, po administered via gavage measured under fasted conditions by LC-MS/MS analysis; format: ADME, organism-based; parameters: time 0 - last, dose 0.1 mg/kg, route oral; settings: plasma; summary of the method: as §3
[13] = AUC(0 to last) in Sprague-Dawley rat at 1 mg/kg, po administered via gavage measured under fasted conditions by LC-MS/MS analysis; format: ADME, organism-based; parameters: time 0 - last, dose 1 mg/kg, route oral; settings: plasma; summary of the method: as §3
[14] = AUC(0 to last) in Sprague-Dawley rat at 10 mg/kg, iv administered as bolus injection measured under fasted conditions by LC-MS/MS analysis; format: ADME, organism-based; parameters: time 0 - last, dose 10 mg/kg, route intravenous; settings: plasma
Summary of the method: (§4)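 Male Sprague-Dawley rats (280–330 g), jugular vein cannulated, fasted overnight until 4 h post-dose. Single tail-vein bolus of 0.1, 1, 10 or 30 mg/kg in 50 mM HEPES buffered saline, pH 7.4. Blood drawn 0–24 h into heparin tubes containing NEM. Plasma quantified by LC-MS/MS after NEM derivatization. Noncompartmental analysis: AUClast by linear trapezoidal rule, Cl = dose/AUC0-∞. Mean ± S.D., n = 4–9.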

Rattus norvegicus [15] = experiment: Clearance in Sprague-Dawley rat at 10 mg/kg, iv administered as bolus injection measured under fasted conditions by LC-MS/MS analysis; format: ADME, organism-based; parameters: dose 10 mg/kg, route intravenous; settings: in vivo; summary of the method: as §4
[16] = Apparent volume of distribution in Sprague-Dawley rat at 0.1 mg/kg, po administered via gavage measured under fasted conditions by LC-MS/MS analysis; format: ADME, organism-based; parameters: dose 0.1 mg/kg, route oral; settings: in vivo; summary of the method: as §3
[17] = Oral bioavailability in Sprague-Dawley rat at 0.1 mg/kg administered via gavage measured under fasted conditions by LC-MS/MS analysis; format: ADME, organism-based; settings: in vivo

O=C(O)c1cccc(-c2cccc(CCS)c2C(=O)O)c1
beta t1/2 (Rattus norvegicus [1]): 105 h | Cmax [2]: 68 µg/mL | AUC (Cynomolgus monkey): 24935.6 ng·h/mL | Cmax [3]: 25 ng/g | Cmax [4]: 388 ng/g | Activity (Rattus norvegicus [5]): Non-toxic | remaining at 1 h, 10 µM [6]: > 90% | remaining at 1 h, 10 µM [7]: > 90% | remaining at 1 h, 5 µM [8]: 55% | remaining at 1 h, up to 10 µM [9]: > 90% | CL/F (Rattus norvegicus [10]): 8.5 mL/min/kg | Tmax [11]: 1.03 h | AUC(0-t) [12]: 268 ng·h/mL | AUC(0-t) [13]: 2610 ng·h/mL | AUC(0-t) [14]: 90200 ng·h/mL | CL (Rattus norvegicus [15]): 4.5 mL/min/kg | Vd/F [16]: 2.98 L/kg | bioavailability [17]: 17.4%
